Assay results as given in ChEMBL document CHEMBL5661979, “Pharmacological inhibition of BMK1 suppresses tumor growth through promyelocytic leukemia protein” (Cancer Cell, 2010).
Activity calls are given as the source filed them. The calls are words filed in the database; no cut-off is given here.

Columns and labels:
[1] = Toxicity in C57Bl/6 mouse assessed as effect on albumin level at 50 mg/kg, ip for 14 days (reference value: 3 g/dl); type: organism-based; settings: in vivo, 336 h, time 14 day
[2] = target: Ribosomal protein S6 kinase alpha-5 (Homo sapiens, UniProt O75582); test: Inhibition of MSK1 domain 1 in human HeLa cells lysate at 10 uM pre incubated for 15 mins followed by ADP acyl phosphate probe addition and measured after 10 mins by LC-MS/MS analysis relative to control; type: subcellular; settings: time 25.0 min
Ribosomal protein S6 kinase alpha-5, sequence (O75582 whole entry, looked up, the tested form may be a part): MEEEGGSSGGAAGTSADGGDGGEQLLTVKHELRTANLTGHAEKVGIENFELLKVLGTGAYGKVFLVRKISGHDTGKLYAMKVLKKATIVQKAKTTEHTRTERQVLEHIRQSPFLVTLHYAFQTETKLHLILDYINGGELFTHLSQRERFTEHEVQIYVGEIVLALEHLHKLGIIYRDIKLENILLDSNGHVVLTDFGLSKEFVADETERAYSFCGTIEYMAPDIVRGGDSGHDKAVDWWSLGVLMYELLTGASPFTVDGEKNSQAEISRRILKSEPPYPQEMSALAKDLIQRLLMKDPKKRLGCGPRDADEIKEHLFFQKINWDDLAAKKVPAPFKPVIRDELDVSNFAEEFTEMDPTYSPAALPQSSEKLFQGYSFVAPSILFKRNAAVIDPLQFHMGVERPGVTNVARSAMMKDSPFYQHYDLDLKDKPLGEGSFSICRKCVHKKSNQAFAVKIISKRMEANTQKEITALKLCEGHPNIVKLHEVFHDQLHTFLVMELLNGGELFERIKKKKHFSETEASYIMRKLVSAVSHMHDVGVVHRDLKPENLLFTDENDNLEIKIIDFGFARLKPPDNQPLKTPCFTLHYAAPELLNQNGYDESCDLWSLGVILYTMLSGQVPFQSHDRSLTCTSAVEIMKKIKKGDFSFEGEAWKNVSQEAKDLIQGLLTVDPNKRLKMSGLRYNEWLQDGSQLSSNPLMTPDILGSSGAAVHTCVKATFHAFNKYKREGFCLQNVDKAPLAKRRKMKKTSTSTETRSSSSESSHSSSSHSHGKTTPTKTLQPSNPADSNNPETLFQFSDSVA

Lewis lung carcinoma = test: Antitumor activity against mouse LL2 cells allografted in C57Bl/6 mouse assessed as reduction tumor growth at 50 mg/kg, ip administered on day 10 post implantation measured after 17 days; type: functional, organism-based; settings: time 7.0 day
Procedure, shortened: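 LL/2 cells (1×10^6, in DMEM) were injected s.c. into the right flank of 6-week-old C57Bl/6 mice on day 0. Dosing was 50 mg/kg i.p. twice daily, starting on day 1, 7 or 10 and continuing to day 17; controls received carrier. 6 mice per treated group. Tumors were measured every 2–3 days.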

[3] = target: T1, Mitogen-activated protein kinase kinase kinase 7 (Homo sapiens) (UniProt O43318); test: Inhibition of TAK1 in human HeLa cells lysate at 10 uM pre incubated for 15 mins followed by ATP acyl phosphate probe addition and measured after 10 mins by LC-MS/MS analysis relative to control; type: subcellular; settings: time 25.0 min
T1 sequence (whole entry): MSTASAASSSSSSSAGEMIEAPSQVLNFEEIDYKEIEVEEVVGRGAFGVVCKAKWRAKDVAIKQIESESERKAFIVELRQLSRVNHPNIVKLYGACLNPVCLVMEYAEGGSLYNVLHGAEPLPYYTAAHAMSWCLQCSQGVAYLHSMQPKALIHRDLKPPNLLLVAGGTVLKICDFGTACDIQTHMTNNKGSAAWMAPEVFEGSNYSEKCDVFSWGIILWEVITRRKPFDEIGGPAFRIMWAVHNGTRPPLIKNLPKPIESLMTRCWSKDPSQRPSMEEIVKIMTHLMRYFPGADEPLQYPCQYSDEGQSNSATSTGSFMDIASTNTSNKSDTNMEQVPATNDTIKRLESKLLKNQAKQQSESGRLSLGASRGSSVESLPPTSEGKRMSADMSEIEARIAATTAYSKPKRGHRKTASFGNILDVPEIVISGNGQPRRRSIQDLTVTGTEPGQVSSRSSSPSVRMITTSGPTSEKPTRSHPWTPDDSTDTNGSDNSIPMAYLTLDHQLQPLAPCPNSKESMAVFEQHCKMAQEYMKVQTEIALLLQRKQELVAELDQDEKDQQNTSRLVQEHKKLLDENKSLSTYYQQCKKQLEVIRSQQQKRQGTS

[4] = target: Cyclin-dependent kinase 9 (Homo sapiens, UniProt P50750); test: Inhibition of CDK9 in human HeLa cells lysate pre incubated for 15 mins followed by ATP acyl phosphate probe addition and measured after 10 mins by LC-MS/MS analysis; type: subcellular
Cyclin-dependent kinase 9, sequence (P50750 whole entry, the tested form may be a part): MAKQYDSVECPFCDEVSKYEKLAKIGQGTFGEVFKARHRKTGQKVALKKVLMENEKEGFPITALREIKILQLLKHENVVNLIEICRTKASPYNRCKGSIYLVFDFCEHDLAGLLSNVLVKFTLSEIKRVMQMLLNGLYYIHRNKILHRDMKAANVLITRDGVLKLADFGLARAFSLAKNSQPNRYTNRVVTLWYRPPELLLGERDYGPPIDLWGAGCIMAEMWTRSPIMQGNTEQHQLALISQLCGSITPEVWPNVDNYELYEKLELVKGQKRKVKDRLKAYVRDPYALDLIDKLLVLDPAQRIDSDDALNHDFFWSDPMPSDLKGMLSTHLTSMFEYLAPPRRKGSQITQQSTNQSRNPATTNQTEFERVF
Procedure, shortened: (§1)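 KiNativ profiling in HeLa lysate (5 mg/mL total protein). Lysate incubated 15 min with inhibitor at 50, 10, 2, 0.8 or 0 μM. ATP or ADP acylphosphate probe then added (5 μM final) and reacted 10 min. Reaction stopped with urea and analysed by targeted MS, using up to four fragment ions per kinase peptide-probe conjugate. % inhibition taken against untreated lysate. Run in duplicate.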

[5] = target: Dual specificity mitogen-activated protein kinase kinase; MEK1/2 (Homo sapiens, UniProt P36507+Q02750); test: Inhibition of MAP2K1/MAP2K2in human HeLa cells lysate at 2 uM pre incubated for 15 mins followed by ADP acyl phosphate probe addition and measured after 10 mins by LC-MS/MS analysis relative to control; type: subcellular; settings: time 25.0 min
Dual specificity mitogen-activated protein kinase kinase; MEK1/2, sequence (P36507 whole entry, looked up): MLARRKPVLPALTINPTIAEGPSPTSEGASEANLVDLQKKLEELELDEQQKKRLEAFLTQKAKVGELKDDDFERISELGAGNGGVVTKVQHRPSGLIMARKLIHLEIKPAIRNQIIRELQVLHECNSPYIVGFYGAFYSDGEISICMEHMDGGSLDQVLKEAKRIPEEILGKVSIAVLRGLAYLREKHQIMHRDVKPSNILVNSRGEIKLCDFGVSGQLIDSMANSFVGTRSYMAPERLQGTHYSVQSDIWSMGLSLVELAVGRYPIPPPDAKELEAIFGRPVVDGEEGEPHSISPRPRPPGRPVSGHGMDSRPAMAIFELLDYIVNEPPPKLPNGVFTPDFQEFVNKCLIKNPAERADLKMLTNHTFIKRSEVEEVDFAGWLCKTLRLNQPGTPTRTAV
Dual specificity mitogen-activated protein kinase kinase; MEK1/2, sequence (Q02750 whole entry, looked up): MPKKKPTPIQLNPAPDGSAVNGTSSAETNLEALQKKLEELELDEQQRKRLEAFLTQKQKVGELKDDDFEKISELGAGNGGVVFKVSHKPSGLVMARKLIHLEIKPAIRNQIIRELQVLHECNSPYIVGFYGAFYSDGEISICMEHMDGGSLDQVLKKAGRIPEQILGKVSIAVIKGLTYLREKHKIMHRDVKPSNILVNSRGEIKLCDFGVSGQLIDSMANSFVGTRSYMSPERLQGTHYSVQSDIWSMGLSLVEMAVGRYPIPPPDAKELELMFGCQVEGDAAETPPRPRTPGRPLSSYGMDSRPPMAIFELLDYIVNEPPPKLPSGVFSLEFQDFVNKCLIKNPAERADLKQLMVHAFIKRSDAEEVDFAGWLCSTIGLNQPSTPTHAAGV

AMPK alpha1/alpha2 = AMPK alpha1/alpha2 (Homo sapiens, UniProt P54646+Q13131); test: Inhibition of AMPKalpha1/2 in human HeLa cells lysate at 50 uM pre incubated for 15 mins followed by ATP acyl phosphate probe addition and measured after 10 mins by LC-MS/MS analysis relative to control; type: subcellular; settings: time 25.0 min
Procedure, shortened: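 HeLa cell lysates (5 mg/mL total protein) were preincubated with inhibitor at 0, 0.8, 2, 10 or 50 μM for 15 min. ATP or ADP acylphosphate probe was then added (5 μM final) for 10 min, and reactions were stopped with urea. Up to four fragment ions per kinase probe-peptide were quantified by targeted MS. % inhibition was taken relative to untreated lysate. Run in duplicate.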

[6] = target: Mitogen-activated protein kinase 14 (Homo sapiens, UniProt Q16539); test: Inhibition of p38a in human HeLa cells lysate at 50 uM pre incubated for 15 mins followed by ATP acyl phosphate probe addition and measured after 10 mins by LC-MS/MS analysis relative to control; type: subcellular; settings: time 25.0 min
[7] = target: Calcium/calmodulin-dependent protein kinase kinase 1 (Homo sapiens, UniProt Q8N5S9); test: Inhibition of CAMKK1 in human HeLa cells lysate pre incubated for 15 mins followed by ADP acyl phosphate probe addition and measured after 10 mins by LC-MS/MS analysis; type: subcellular; procedure, shortened: as §1
Calcium/calmodulin-dependent protein kinase kinase 1, sequence (Q8N5S9 whole entry): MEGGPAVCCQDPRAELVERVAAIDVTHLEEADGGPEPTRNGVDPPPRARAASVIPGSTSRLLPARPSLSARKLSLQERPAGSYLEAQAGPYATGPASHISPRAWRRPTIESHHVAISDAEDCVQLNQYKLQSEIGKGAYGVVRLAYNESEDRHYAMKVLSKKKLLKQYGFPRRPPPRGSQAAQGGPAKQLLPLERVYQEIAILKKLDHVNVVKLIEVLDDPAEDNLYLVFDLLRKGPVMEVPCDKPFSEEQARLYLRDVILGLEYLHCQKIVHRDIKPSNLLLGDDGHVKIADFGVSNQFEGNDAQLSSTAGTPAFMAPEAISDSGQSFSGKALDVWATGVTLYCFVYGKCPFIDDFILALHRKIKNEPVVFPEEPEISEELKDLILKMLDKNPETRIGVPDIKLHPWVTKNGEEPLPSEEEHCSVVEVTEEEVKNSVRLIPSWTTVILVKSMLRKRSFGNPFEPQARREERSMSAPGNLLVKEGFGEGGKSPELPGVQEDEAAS

[8] = target: Ribosomal protein S6 kinase beta-2 (Homo sapiens, UniProt Q9UBS0); test: Inhibition of P70S6KB in human HeLa cells lysate at 2 uM pre incubated for 15 mins followed by ATP acyl phosphate probe addition and measured after 10 mins by LC-MS/MS analysis relative to control; type: subcellular; settings: time 25.0 min
Ribosomal protein S6 kinase beta-2, sequence (Q9UBS0 whole entry): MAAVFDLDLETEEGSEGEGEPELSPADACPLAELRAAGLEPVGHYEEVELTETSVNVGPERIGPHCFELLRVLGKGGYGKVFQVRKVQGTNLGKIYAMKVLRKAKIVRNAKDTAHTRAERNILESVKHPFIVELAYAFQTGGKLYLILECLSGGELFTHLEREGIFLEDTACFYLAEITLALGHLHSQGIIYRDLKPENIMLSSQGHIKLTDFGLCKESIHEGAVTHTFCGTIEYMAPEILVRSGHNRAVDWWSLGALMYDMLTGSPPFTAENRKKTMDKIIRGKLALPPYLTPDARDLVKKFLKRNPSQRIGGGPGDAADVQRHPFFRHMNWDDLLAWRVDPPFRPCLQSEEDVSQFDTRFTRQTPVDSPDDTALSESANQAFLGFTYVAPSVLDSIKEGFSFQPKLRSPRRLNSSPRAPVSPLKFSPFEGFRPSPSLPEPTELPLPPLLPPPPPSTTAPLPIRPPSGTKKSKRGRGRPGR

[9] = target: Proto-oncogene tyrosine-protein kinase ROS (Homo sapiens) (UniProt P08922); test: Inhibition of ROS1 (unknown origin) assessed as remaining activity at 10 uM by ATP-competition binding assay relative to control
[10] = Cmax in Sprague-Dawley rat at 2 mg/kg, po measured up to 8 hrs by LC-MS/MS analysis; type: ADME, organism-based; settings: in vivo
Procedure, shortened: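 Sprague-Dawley rats given one intravenous dose or one oral dose of 2 mg/kg. Plasma drug concentrations were followed over time, with samples taken out to 8 hr after dosing. PK parameters (clearance, volume of distribution, half-life, oral bioavailability, Cmax) were calculated from these concentration–time data.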

Insulin receptor = Insulin receptor (Homo sapiens, UniProt P06213); test: Inhibition of INSR in human HeLa cells lysate at 50 uM pre incubated for 15 mins followed by ADP acyl phosphate probe addition and measured after 10 mins by LC-MS/MS analysis relative to control; type: subcellular; settings: time 25.0 min
Insulin receptor, sequence (P06213 28-758 limits assumed): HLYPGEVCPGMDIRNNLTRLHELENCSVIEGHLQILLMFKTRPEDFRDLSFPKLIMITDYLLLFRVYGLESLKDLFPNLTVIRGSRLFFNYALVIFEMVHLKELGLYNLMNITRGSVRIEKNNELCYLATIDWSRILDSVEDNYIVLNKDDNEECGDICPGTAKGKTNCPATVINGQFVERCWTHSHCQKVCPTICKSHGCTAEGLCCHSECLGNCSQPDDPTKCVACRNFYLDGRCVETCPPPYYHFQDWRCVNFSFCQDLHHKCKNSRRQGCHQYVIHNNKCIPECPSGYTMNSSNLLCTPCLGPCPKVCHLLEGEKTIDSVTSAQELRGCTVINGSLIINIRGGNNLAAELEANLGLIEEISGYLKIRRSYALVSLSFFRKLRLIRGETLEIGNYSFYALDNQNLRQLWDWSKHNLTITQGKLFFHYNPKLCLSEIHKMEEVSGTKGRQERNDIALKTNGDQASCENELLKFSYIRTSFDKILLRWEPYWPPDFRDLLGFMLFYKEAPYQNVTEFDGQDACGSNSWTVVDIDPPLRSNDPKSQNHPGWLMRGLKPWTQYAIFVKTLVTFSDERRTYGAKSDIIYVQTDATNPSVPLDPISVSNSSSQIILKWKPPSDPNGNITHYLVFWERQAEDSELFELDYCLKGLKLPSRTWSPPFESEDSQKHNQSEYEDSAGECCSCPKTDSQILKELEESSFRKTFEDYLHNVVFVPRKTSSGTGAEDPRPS
Insulin receptor, sequence (P06213 763-1382 limits assumed): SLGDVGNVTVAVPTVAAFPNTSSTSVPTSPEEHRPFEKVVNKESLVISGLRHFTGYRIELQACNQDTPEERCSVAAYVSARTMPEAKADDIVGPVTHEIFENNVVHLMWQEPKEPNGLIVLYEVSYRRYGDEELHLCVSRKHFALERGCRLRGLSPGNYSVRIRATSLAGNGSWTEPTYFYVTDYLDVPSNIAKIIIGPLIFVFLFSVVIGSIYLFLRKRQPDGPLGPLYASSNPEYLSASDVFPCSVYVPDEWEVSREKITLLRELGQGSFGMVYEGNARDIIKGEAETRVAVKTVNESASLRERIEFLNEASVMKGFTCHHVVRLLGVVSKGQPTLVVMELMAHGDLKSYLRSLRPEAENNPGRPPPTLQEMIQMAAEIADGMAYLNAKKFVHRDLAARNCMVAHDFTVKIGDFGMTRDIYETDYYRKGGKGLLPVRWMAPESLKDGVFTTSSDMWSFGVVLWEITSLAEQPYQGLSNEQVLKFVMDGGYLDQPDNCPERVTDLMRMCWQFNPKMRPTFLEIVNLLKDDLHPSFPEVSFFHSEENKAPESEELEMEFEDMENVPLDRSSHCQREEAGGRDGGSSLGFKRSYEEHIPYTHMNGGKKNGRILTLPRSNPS

[11] = target: Serine/threonine-protein kinase 24 (Homo sapiens, UniProt Q9Y6E0); test: Inhibition of MST3 in human HeLa cells lysate at 2 uM pre incubated for 15 mins followed by ADP acyl phosphate probe addition and measured after 10 mins by LC-MS/MS analysis relative to control; type: subcellular; settings: time 25.0 min
Serine/threonine-protein kinase 24, sequence (Q9Y6E0 whole entry, looked up): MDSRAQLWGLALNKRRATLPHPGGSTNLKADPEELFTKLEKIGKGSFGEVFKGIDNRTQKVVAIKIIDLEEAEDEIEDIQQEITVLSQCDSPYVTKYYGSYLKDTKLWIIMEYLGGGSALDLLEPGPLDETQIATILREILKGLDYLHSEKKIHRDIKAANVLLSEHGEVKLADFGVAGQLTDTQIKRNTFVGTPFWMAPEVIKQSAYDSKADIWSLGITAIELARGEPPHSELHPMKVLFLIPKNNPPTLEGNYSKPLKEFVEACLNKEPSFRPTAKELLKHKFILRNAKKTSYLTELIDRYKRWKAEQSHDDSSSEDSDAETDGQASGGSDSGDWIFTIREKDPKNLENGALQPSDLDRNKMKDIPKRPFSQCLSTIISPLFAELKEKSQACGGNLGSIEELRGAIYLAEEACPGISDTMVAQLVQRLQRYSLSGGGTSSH

[12] = Inhibition of MSK1/2 in human HeLa cells lysate pre incubated for 15 mins followed by ATP acyl phosphate probe addition and measured after 10 mins by LC-MS/MS analysis; type: subcellular
[13] = target: Phosphatidylinositol 4-phosphate 3-kinase C2 domain-containing subunit beta (Homo sapiens, UniProt O00750); test: Inhibition of PIK3C2B in human HeLa cells lysate at 50 uM pre incubated for 15 mins followed by ATP acyl phosphate probe addition and measured after 10 mins by LC-MS/MS analysis relative to control; type: subcellular; settings: time 25.0 min

**Q.** Which results are given for `CCOc1cc(N2CCC(O)CC2)ccc1Nc1ncc2c(n1)N(C)c1ccccc1C(=O)N2C`?
**A.** Activity [1]: 3.3 g/dL; inhibition [2]: -7.3%; Activity (Lewis lung carcinoma): Active; inhibition [3]: 21.2%; IC50 [4]: > 50 µM; inhibition [5]: 0.6%; inhibition (AMPK alpha1/alpha2): 32%; inhibition [6]: 31.4%; IC50 [7]: > 50 µM; inhibition [8]: 1.9%; Activity [9]: 15%; Cmax [10]: 522 nM; inhibition (Insulin receptor): -6.5%; inhibition [11]: 3.2%; IC50 [12]: > 50 µM; inhibition [13]: 46.3%
